The nature of data set [1]: Thermodynamic solubility of the compound in 0.1 M aqueous phosphate buffer at 25 degC at pH 7.4 after 24 hrs. It counts as physicochemical. The settings on record: read-out: Therm_solubility.
Data set [2] deals with Voltage-gated inwardly rectifying potassium channel KCNH2 (Homo sapiens, UniProt Q12809). Description: Inhibition of hERG channel by electrophysiology. Type of data set: toxicity.
Data set [3] in a line: Free plasma concentration in rat by LC-UV-MS analysis. Type of data set: ADME, cell-free. Put shortly: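 Equilibrium dialysis in plasma of the matching species at 37 °C; free and bound concentrations quantified by LC-UV-MS; reported as % free.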
The nature of data set [4]: Intrinsic clearance in rat hepatocytes measured per 10^6 cells. The settings on record: read-out: CLH. It counts as ADME, cell-based, Hepatocyte.
Data set [5] has as its target T1, Estrogen receptor (Homo sapiens, UniProt P03372).
T1 sequence (P03372 whole entry): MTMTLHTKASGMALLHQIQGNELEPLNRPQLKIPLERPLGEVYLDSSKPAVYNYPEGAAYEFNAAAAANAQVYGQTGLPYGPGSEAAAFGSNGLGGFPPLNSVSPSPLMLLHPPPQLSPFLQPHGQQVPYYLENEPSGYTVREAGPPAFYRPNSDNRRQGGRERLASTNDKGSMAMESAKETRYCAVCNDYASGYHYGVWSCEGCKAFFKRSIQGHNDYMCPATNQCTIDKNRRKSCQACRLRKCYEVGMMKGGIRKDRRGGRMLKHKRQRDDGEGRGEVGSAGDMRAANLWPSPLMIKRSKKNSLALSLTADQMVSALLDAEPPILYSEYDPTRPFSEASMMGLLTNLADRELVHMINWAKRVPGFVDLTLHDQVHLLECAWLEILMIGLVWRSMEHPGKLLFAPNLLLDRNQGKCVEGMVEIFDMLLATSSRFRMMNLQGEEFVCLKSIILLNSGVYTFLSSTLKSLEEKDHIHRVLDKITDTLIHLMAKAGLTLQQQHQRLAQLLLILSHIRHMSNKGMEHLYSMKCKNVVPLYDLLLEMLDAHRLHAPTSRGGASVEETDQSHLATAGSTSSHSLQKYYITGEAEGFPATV
Description: Binding affinity to ER alpha (unknown origin) by LanthaScreen TR-FRET competitive binding assay. A digest of the protocol:
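LanthaScreen TR-FRET ERα competitive binding; 12-point half-log concentration response; TR-FRET emission ratio read on microplate reader; IC50 reported.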
For orientation: Time-resolved FRET reads energy transfer from a long-lived donor to a nearby acceptor.

For data set [6], the target named is T1, Estrogen receptor. The experiment in a line: Suppression of ER alpha in human MCF7 cells after 24 hrs by immunostaining analysis. It counts as cell-based.
Data set [7] is described as follows: Octanol-buffer partition coefficient, log D of the compound at ratio of 1:100 at pH 7.4 by shake-flask method. It counts as physicochemical.
A short description of data set [8]: Dissociation constant, pKa of the compound by potentiometric analysis […] phenol. Type of data set: physicochemical. Put shortly: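 pKa (acid and phenol) by potentiometric titration.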
Data set [9] in a line: Intrinsic clearance in human hepatocytes measured per 10^6 cells. It counts as ADME, cell-based, Hepatocyte. The settings on record: read-out: CLH.

Converted amounts (≈) assume the structure as drawn. A value given as a limit tells only on which side of the number the result lay.

Voltage-gated inwardly rectifying potassium channel KCNH2, sequence (Q12809 whole entry): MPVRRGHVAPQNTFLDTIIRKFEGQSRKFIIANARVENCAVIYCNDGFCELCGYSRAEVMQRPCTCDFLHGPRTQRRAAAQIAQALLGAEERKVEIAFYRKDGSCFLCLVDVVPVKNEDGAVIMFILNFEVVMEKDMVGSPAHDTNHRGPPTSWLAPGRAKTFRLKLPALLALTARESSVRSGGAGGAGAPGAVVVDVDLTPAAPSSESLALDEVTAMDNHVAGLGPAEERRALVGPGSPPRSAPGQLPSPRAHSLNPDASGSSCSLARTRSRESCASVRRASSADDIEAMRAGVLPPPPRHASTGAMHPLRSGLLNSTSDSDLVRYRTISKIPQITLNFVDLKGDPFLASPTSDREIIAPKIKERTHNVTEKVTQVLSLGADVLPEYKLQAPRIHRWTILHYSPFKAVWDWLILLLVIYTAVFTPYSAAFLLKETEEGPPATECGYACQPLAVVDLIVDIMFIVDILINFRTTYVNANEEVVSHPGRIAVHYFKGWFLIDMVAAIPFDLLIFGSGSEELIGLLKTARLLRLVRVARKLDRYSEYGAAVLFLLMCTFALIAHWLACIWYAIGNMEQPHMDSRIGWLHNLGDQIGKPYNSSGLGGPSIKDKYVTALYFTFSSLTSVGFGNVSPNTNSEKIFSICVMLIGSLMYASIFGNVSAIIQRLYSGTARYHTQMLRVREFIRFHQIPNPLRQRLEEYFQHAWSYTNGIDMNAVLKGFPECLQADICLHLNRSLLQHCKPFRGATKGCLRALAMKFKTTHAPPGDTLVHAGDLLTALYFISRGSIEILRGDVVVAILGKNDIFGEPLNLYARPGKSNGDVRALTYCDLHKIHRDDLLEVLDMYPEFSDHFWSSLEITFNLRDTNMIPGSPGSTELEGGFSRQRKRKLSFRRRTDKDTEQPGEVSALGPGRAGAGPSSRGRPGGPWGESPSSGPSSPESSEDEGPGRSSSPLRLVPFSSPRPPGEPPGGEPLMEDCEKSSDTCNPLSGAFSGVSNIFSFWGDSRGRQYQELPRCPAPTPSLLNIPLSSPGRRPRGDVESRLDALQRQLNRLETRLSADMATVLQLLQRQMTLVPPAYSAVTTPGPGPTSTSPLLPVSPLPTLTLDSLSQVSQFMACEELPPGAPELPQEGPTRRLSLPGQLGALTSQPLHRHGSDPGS

For orientation: IC50 means the point on the concentration scale where inhibition reaches its midpoint. The low end stands for inhibition by little substance, the high end for a need for much substance. In general, fraction unbound refers to the share of the substance not bound to proteins or other matrix. Higher therefore signals much free substance. `CC/C(=C(\c1ccc(O)cc1)c1ccc(/C=C/C(=O)O)cc1)c1ccccc1`: the solubility thermodynamic at 24 h in data set [1] was determined as 200 µM (≈ 74.1 µg/mL). The half-maximal inhibitory concentration (IC50) in data set [2] is over 100000 nM. Also, the fraction unbound in [3] was 0.0009. Besides, the hepatocyte CLint in [4] was found to be 12 µL/min/1e6 cells.
A word on the logD: it is lipophilicity at a set pH, counting ionised and neutral species. Broadly, the pKa is the pH at which an ionisable group is half protonated. For the compound `Cc1cc2c(Cc3ccc(/C=C/C(=O)O)cc3)c(-c3ccc(OC(F)(F)F)cc3)c(=O)oc2cc1O`, the IC50 on Estrogen receptor [5] was 10 nM; on Estrogen receptor [6], 320 nM. Also, in data set [7], the logD came out at 3.1. In [8], the pKa is 7.6. Also, the hepatocyte CLint in data set [9] was determined as 17 µL/min/1e6 cells; in data set [4], 37 µL/min/1e6 cells.
For the compound `Cc1cccc(-c2c(Cc3ccc(/C=C/C(=O)O)cc3)c3ccc(O)cc3oc2=O)c1`, the IC50 was 17 nM on Estrogen receptor [5] and 3090 nM on Estrogen receptor [6]. In addition, in data set [7], the logD was found to be 2.2.
With `COc1cccc(-c2c(Cc3ccc(/C=C/C(=O)O)cc3)c3ccc(O)cc3oc2=O)c1`, the IC50 at Estrogen receptor [5] was found to be 41 nM; on Estrogen receptor [6] it was 5640 nM. In addition, the logD in [7] stood at 1.9.
With `O=C(O)/C=C/c1ccc(Cc2c(-c3cccc(OC(F)(F)F)c3)c(=O)oc3cc(O)ccc23)cc1`, the IC50 came to 5.9 nM on Estrogen receptor [5] and 1710 nM on Estrogen receptor [6]. In addition, the logD in data set [7] was found to be 2.9.
In the case of `O=C(O)/C=C/c1ccc(Cc2c(-c3ccc(Cl)cc3)c(=O)oc3cc(O)ccc23)cc1`, the IC50 on Estrogen receptor [5] was 3.7 nM; at Estrogen receptor [6] it was 471 nM. Besides, the logD in data set [7] amounted to 2.4.
As for `O=C(O)/C=C/c1ccc(Cc2c(-c3ccc(C(F)(F)F)cc3)c(=O)oc3cc(O)ccc23)cc1`, the IC50 at Estrogen receptor [5] was determined as 4.6 nM; against Estrogen receptor [6], 531 nM. Besides, in data set [7], the logD came out at 2.6.
As for `COc1ccc(-c2c(Cc3ccc(/C=C/C(=O)O)cc3)c3ccc(O)cc3oc2=O)cc1`, the values for the IC50 at Estrogen receptor [5] and on Estrogen receptor [6] were 3.8 nM and 350 nM, respectively. Besides, in data set [7], the pH-dependent lipophilicity (logD) stood at 1.9.
`O=C(O)/C=C/c1ccc(Cc2c(-c3ccc(OC(F)(F)F)cc3)c(=O)oc3cc(O)ccc23)cc1`: the results for the 50% inhibitory concentration (IC50) on Estrogen receptor [5] and against Estrogen receptor [6] were 1.6 nM and 52 nM, respectively. In data set [7], the logD turned out to be 2.8. The pKa in [8] was determined as 8.7. The hepatocyte CLint is 9 µL/min/1e6 cells in data set [9] and 40 µL/min/1e6 cells in data set [4].
Consider `O=C(O)/C=C/c1ccc(Cc2c(-c3ccc(F)cc3F)c(=O)oc3cc(O)ccc23)cc1`, for which the half-inhibitory concentration (IC50) at Estrogen receptor [5] is 3 nM; on Estrogen receptor [6], 660 nM. In addition, the logD in data set [7] was 1.7.
As to `O=C(O)/C=C/c1ccc(Cc2c(-c3ccc(F)cc3Cl)c(=O)oc3cc(O)ccc23)cc1`, the IC50 on Estrogen receptor [5] came out at 2.2 nM; against Estrogen receptor [6] it was 178 nM.
With `COc1cc(F)ccc1-c1c(Cc2ccc(/C=C/C(=O)O)cc2)c2ccc(O)cc2oc1=O`, the IC50 was found to be 11 nM on Estrogen receptor [5] and 2260 nM on Estrogen receptor [6]. For the same compound, the logD in [7] is 1.8.
With `Cc1cc(F)ccc1-c1c(Cc2ccc(/C=C/C(=O)O)cc2)c2ccc(O)cc2oc1=O`, the IC50 is 3.9 nM on Estrogen receptor [5] and 117 nM against Estrogen receptor [6]. Further, the logD in data set [7] came out at 2.1. The pKa in data set [8] came out at 7.7. Besides, the hepatocyte CLint was determined as 11 µL/min/1e6 cells in data set [9] and 81 µL/min/1e6 cells in data set [4].
For `Cc1cc(Cl)ccc1-c1c(Cc2ccc(/C=C/C(=O)O)cc2)c2ccc(O)cc2oc1=O`, the IC50 at Estrogen receptor [5] came out at 1.5 nM; at Estrogen receptor [6], 30 nM.
`Cc1cc(OC(F)(F)F)ccc1-c1c(Cc2ccc(/C=C/C(=O)O)cc2)c2ccc(O)cc2oc1=O`: the IC50 was 1 nM on Estrogen receptor [5] and 7 nM against Estrogen receptor [6]. For the same compound, the logD in data set [7] amounted to 3.1.
For the compound `Cc1cc(F)ccc1-c1c(-c2ccc(/C=C/C(=O)O)cc2)c2ccc(O)cc2oc1=O`, the results for the IC50 at Estrogen receptor [5] and at Estrogen receptor [6] were 5.8 nM and 256 nM, respectively. Also, the logD in [7] came out at 2.
As for `Cc1cc(F)ccc1-c1c(Nc2ccc(/C=C/C(=O)O)cc2)c2ccc(O)cc2oc1=O`, the values for the IC50 on Estrogen receptor [5] and at Estrogen receptor [6] were 25 nM and 1450 nM, respectively. Moreover, the logD in data set [7] was determined as 1.3.
Take `Cc1cc(F)ccc1-c1c(N(C)c2ccc(/C=C/C(=O)O)cc2)c2ccc(O)cc2oc1=O`: the IC50 came to 9.9 nM at Estrogen receptor [5] and 60 nM on Estrogen receptor [6]. Also, the pH-dependent lipophilicity (logD) in data set [7] is 2.3.
On to `Cc1cc(F)ccc1-c1c(Oc2ccc(/C=C/C(=O)O)cc2)c2cc(F)c(O)cc2oc1=O`, for which the IC50 is 7.4 nM on Estrogen receptor [5] and over 3000 nM against Estrogen receptor [6]. Moreover, the logD in data set [7] is 0.8. Also, in [8], the pKa was determined as 5.8. Besides, the hepatocyte CLint worked out at 28 µL/min/1e6 cells in data set [9] and 84 µL/min/1e6 cells in [4].
For the compound `Cc1cc(F)ccc1-c1c(Oc2ccc(/C=C/C(=O)O)cc2)c2ccc(O)c(F)c2oc1=O`, the IC50 came out at 3.2 nM at Estrogen receptor [5] and 509 nM against Estrogen receptor [6]. Besides, the logD in [7] worked out at 0.6. The pKa in [8] amounted to 6.1. Further, the results for the hepatocyte CLint in data set [9] and in [4] were 11 µL/min/1e6 cells and 33 µL/min/1e6 cells, respectively.
With `Cc1c(O)ccc2c(Cc3ccc(/C=C/C(=O)O)cc3)c(-c3ccc(OC(F)(F)F)cc3)c(=O)oc12`, the results for the IC50 at Estrogen receptor [5] and against Estrogen receptor [6] were 280 nM and 5840 nM, respectively. In data set [7], the logD amounted to 3.4. In data set [8], the pKa is 8.5. The values for the hepatocyte CLint in data set [9] and in data set [4] were 20 µL/min/1e6 cells and 39 µL/min/1e6 cells, respectively.
As to `O=C(O)/C=C/c1ccc(Cc2c(-c3ccc(OC(F)(F)F)cc3)c(=O)oc3ccccc23)cc1`, the IC50 at Estrogen receptor [5] was 360 nM; against Estrogen receptor [6], 1300 nM. Also, the logD in [7] was 2.8. For the same compound, the hepatocyte CLint in data set [9] was determined as 8 µL/min/1e6 cells; in data set [4], 20 µL/min/1e6 cells.
Regarding `Cc1cc(F)ccc1-c1c(Cc2ccc(/C=C/C(=O)O)cc2)c2ccc(C(F)F)cc2oc1=O`, the figures for the IC50 at Estrogen receptor [5] and against Estrogen receptor [6] were 390 nM and over 2150 nM, respectively. Also, the logD in [7] was found to be 2.2. Further, the hepatocyte CLint in data set [9] was under 3 µL/min/1e6 cells; in [4], 16 µL/min/1e6 cells.
For the compound `COc1ccc2c(Cc3ccc(/C=C/C(=O)O)cc3)c(-c3ccc(OC(F)(F)F)cc3)c(=O)oc2c1`, the IC50 at Estrogen receptor [5] worked out at 1100 nM; on Estrogen receptor [6], 3600 nM. For the same compound, in [7], the logD came to 3. For the same compound, the hepatocyte CLint in [9] and in [4] was 23 µL/min/1e6 cells in each case.
Consider `O=C(O)/C=C/c1ccc(Cc2c(-c3ccc(OC(F)(F)F)cc3)c(=O)oc3cc(F)ccc23)cc1`, for which the half-maximal inhibitory concentration (IC50) at Estrogen receptor [5] came to 5800 nM; against Estrogen receptor [6], 10600 nM. Further, the logD in data set [7] was 2.5. Moreover, the hepatocyte CLint in data set [4] was 4.4 µL/min/1e6 cells.
For `Cc1cc(OC(F)(F)F)ccc1-c1c(Oc2ccc(/C=C/C(=O)O)cc2)c2ccc(C(F)F)cc2oc1=O`, the IC50 on Estrogen receptor [5] is 50 nM; on Estrogen receptor [6], 506 nM. For the same compound, the logD in data set [7] was found to be 3. The hepatocyte CLint was 11 µL/min/1e6 cells in [9] and 3 µL/min/1e6 cells in data set [4].
As for `CCOc1ccc2c(Oc3ccc(/C=C/C(=O)O)cc3)c(-c3ccc(OC(F)(F)F)cc3C)c(=O)oc2c1`, the IC50 at Estrogen receptor [5] worked out at 50 nM; at Estrogen receptor [6] it was 253 nM. Further, the hepatocyte CLint in data set [9] was 20 µL/min/1e6 cells; in [4] it was 21 µL/min/1e6 cells.
With `Cc1cc(F)ccc1-c1c(Cc2ccc(/C=C/C(=O)O)cc2)c2ccc(N)cc2oc1=O`, at Estrogen receptor [6], the midpoint of inhibition, the IC50, lay at 1380 nM. Besides, the logD in [7] turned out to be 1.7. Moreover, the hepatocyte CLint stood at 10 µL/min/1e6 cells in [9] and 18 µL/min/1e6 cells in [4].

The record behind these values is ChEMBL document CHEMBL3425438, “Investigation of (E)-3-[4-(2-Oxo-3-aryl-chromen-4-yl)oxyphenyl]acrylic Acids as Oral Selective Estrogen Receptor Down-Regulators” (J Med Chem, 2015).
